For series [1], the system named is Mycobacterium avium. Briefly: Antimycobacterial activity against Mycobacterium avium CNCTC My 152/73 after 10 to 14 days by microdilution panel method. The series is classed as functional. Summed up:
(§1)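 Whole-cell microdilution panel assay on strains from the Czech National Collection of Type Cultures (M. tuberculosis H37Rv My 331/88, M. avium ssp. avium Chester My 80/72, M. avium My 152/73). MIC (μg/mL) was read visually as the lowest concentration of compound that inhibited mycobacterial growth.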

Series [2] in a line: Lipophilicity, log K of the compound in methanol-water mixture by HPLC analysis. In kind it is physicochemical.
Series [3] is described as follows: Selectivity index, ratio of IC50 for human HepG2 cells to MIC for Mycobacterium tuberculosis H37Rv CNCTC My 331/88. The series is classed as functional. Summed up:
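Cytotoxicity was measured as the decrease in viability of human liver Hep G2 cells, read colorimetrically by tetrazolium salt reduction over a dilution series. IC50 was taken from this readout, and SI was calculated as the Hep G2 IC50 divided by the M. tuberculosis H37Rv MIC from the microdilution panel assay.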

The next series concerns Mycobacterium kansasii. The series can be described thus: Antimycobacterial activity against Mycobacterium kansasii CNCTC My 235/80 after 10 to 14 days by microdilution panel method. In kind it is functional. Put shortly:
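Microdilution panel method. Strain obtained from Czech National Collection of Type Cultures (CNCTC My 235/80). MIC in μg/mL read visually as the lowest compound concentration that inhibited mycobacterial growth.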

The subject of series [4] is Mycobacterium avium. The series can be described thus: Antimycobacterial activity against Mycobacterium avium CNCTC My 80/72 after 10 to 14 days by microdilution panel method. In kind it is functional. Summed up:
as §1

For series [5], the system named is Mycobacterium tuberculosis. The series can be described thus: Antimycobacterial activity against Mycobacterium tuberculosis H37Rv CNCTC My 331/88 after 10 to 14 days by microdilution panel method. In kind it is functional. Summed up:
as §1

The next series has as its system HepG2. The series can be described thus: Cytotoxicity against human HepG2 cells. The series is classed as cell-based.
The subject of series [6] is Mycobacterium tuberculosis. The series can be described thus: Ratio of pyrazinamide MIC to compound MIC for Mycobacterium tuberculosis H37Rv CNCTC My 331/88. In kind it is functional.

The source of these data is ChEMBL document CHEMBL2311333, “Synthesis and antimycobacterial evaluation of pyrazinamide derivatives with benzylamino substitution” (Bioorg Med Chem Lett, 2013).

SMILES strings stand for the structures.

For the compound `N#Cc1cnc(C#N)c(NCc2ccc(Cl)cc2)n1`, the MIC with Mycobacterium avium [1] was more than 100 µg/mL; against Mycobacterium kansasii, 46 µM; in the series on Mycobacterium avium [4], more than 100 µg/mL; in series [5], 93 µM. Also, in series [2], the “log K” value was 0.5735. In addition, in series [3], the “Selectivity Index” value was found to be 0.4. The same compound came in with a 50% inhibitory concentration (IC50) with HepG2 of 35.5 µM.
In the case of `N#Cc1cnc(C(N)=O)c(NCc2ccc(N)cc2)n1`, the MIC in the series with Mycobacterium avium [1] is more than 100 µg/mL; against Mycobacterium kansasii, more than 100 µg/mL; against Mycobacterium avium [4], more than 100 µg/mL; in series [5] it was 47 µM. For the same compound, in series [2], the “log K” value is given as -0.2005. Also, the “Selectivity Index” value in series [3] is reported as more than 21.3. The same compound displayed an IC50 in the series with HepG2 of more than 1000 µM.
On to `N#Cc1cnc(C(N)=O)c(NCc2ccccc2)n1`, for which the MIC (in the series on Mycobacterium avium [1]; against Mycobacterium kansasii; in the series with Mycobacterium avium [4]; in series [5]) was more than 100 µg/mL throughout. In series [2], the “log K” value stood at 0.326.
Consider `COc1ccc(CNc2nc(C#N)cnc2C#N)cc1`, for which the MIC is more than 100 µg/mL in the series on Mycobacterium avium [1], 99 µM in the series with Mycobacterium kansasii, more than 100 µg/mL in the series with Mycobacterium avium [4] and 188 µM in series [5]. The “log K” value in series [2] stood at 0.3259. In addition, the “Selectivity Index” value in series [3] amounted to 0.5. The compound further displayed an IC50 in the series on HepG2 of 95.9 µM.
Take `N#Cc1cnc(C(N)=O)c(NCc2ccc(Cl)c(Cl)c2)n1`: the MIC (in the series on Mycobacterium avium [1]; in the series with Mycobacterium kansasii; in the series on Mycobacterium avium [4]; in series [5]) was more than 100 µg/mL in each case. The “log K” value in series [2] came out at 0.7353.
As for `N#Cc1cnc(C#N)c(NCc2ccc(N)cc2)n1`, the MIC against Mycobacterium avium [1] is more than 100 µg/mL; in the series with Mycobacterium kansasii, more than 100 µg/mL; with Mycobacterium avium [4], more than 100 µg/mL; in series [5], 100 µM. Besides, the “log K” value in series [2] is reported as -0.1621. For the same compound, the “Selectivity Index” value in series [3] was found to be 5.5. Half-maximal inhibition with HepG2 (IC50) required 549 µM.
Regarding `N#Cc1cnc(C(N)=O)c(NCc2cccc(Cl)c2)n1`, the MIC (in the series with Mycobacterium avium [1]; against Mycobacterium kansasii; with Mycobacterium avium [4]; in series [5]) was more than 100 µg/mL in each case. For the same compound, in series [2], the “log K” value worked out at 0.5141.
In the case of `N#Cc1cnc(C(N)=O)c(NCc2cccc(C(F)(F)F)c2)n1`, the minimum inhibitory concentration (MIC) is more than 100 µg/mL in the series with Mycobacterium avium [1], more than 100 µg/mL with Mycobacterium kansasii, more than 100 µg/mL against Mycobacterium avium [4] and 78 µM in series [5]. Moreover, the “log K” value in series [2] was found to be 0.5104. Also, the “Selectivity Index” value in series [3] is 0.4. Inhibition with HepG2 was half-maximal at 27.8 µM (IC50).
`N#Cc1cnc(C#N)c(NCc2ccc(Cl)c(Cl)c2)n1`: the MIC (against Mycobacterium avium [1]; against Mycobacterium kansasii; in the series with Mycobacterium avium [4]; in series [5]) was more than 100 µg/mL in each case. For the same compound, the “log K” value in series [2] was determined as 0.783.
Take `Cc1ccccc1CNc1nc(C#N)cnc1C#N`: the MIC (in the series on Mycobacterium avium [1]; in the series with Mycobacterium kansasii; against Mycobacterium avium [4]; in series [5]) was more than 100 µg/mL each time. The “log K” value in series [2] is listed as 0.5043.
`COc1ccc(CNc2nc(C#N)cnc2C(N)=O)cc1`: the MIC (with Mycobacterium avium [1]; against Mycobacterium kansasii; against Mycobacterium avium [4]; in series [5]) was more than 100 µg/mL throughout. In series [2], the “log K” value amounted to 0.3074.
As to `NC(=O)c1cnccn1` [PYRAZINAMIDE], the MIC against Mycobacterium avium [1] was more than 100 µg/mL; against Mycobacterium kansasii, more than 100 µg/mL; in the series on Mycobacterium avium [4], more than 100 µg/mL; in series [5], 51 µM. The “Selectivity Index” value in series [3] was found to be 775.
With `N#Cc1cnc(C(N)=O)c(NCc2ccc(Cl)cc2)n1`, the MIC (against Mycobacterium avium [1]; in the series on Mycobacterium kansasii; with Mycobacterium avium [4]; in series [5]) was more than 100 µg/mL each time. In addition, the “log K” value in series [2] is recorded as 0.5421.
Consider `N#Cc1cnc(C#N)c(NCc2ccccc2)n1`, for which the MIC with Mycobacterium avium [1] was determined as 53 µM; in the series with Mycobacterium kansasii, 106 µM; with Mycobacterium avium [4], 106 µM; in series [5], 53 µM. Also, the “log K” value in series [2] is listed as 0.335. Also, in series [3], the “Selectivity Index” value came to 1.1. The IC50 in the series on HepG2 turned out to be 60.8 µM.
On to `N#Cc1cnc(C#N)c(NCc2cccc(Cl)c2)n1`, for which the MIC in the series on Mycobacterium avium [1] is more than 100 µg/mL; against Mycobacterium kansasii, 46 µM; against Mycobacterium avium [4], more than 100 µg/mL; in series [5] it was 46 µM. Also, in series [2], the “log K” value amounted to 0.5456. The “Selectivity Index” value in series [3] is given as 0.9. This compound also had an IC50 in the series with HepG2 of 40 µM.
With `NNC(=O)c1ccncc1` [ISONIAZID], the MIC was found to be 23 µM in the series on Mycobacterium avium [1], 91 µM against Mycobacterium kansasii, 46 µM in the series on Mycobacterium avium [4] and 11 µM in series [5].
Regarding `Cc1ccc(CNc2nc(C#N)cnc2C#N)cc1`, the MIC against Mycobacterium avium [1] is more than 100 µg/mL; in the series on Mycobacterium kansasii, more than 100 µg/mL; with Mycobacterium avium [4], more than 100 µg/mL; in series [5], 25 µM. The “log K” value in series [2] is given as 0.5598. The “Selectivity Index” value in series [3] is recorded as 2.8. The same compound had a concentration for half-maximal inhibition (IC50) in the series with HepG2 of 70.8 µM. Further, the Ratio in series [6] is recorded as 2.
Consider `N#Cc1cnc(C#N)c(NCc2cccc(C(F)(F)F)c2)n1`, for which the MIC (against Mycobacterium avium [1]; in the series on Mycobacterium kansasii; with Mycobacterium avium [4]; in series [5]) was more than 100 µg/mL throughout. Moreover, the “log K” value in series [2] came out at 0.5615.
Turning to `Cc1ccc(CNc2nc(C#N)cnc2C(N)=O)cc1`, the MIC is more than 100 µg/mL in the series on Mycobacterium avium [1], more than 100 µg/mL in the series on Mycobacterium kansasii, more than 100 µg/mL with Mycobacterium avium [4] and 47 µM in series [5]. In series [2], the “log K” value is recorded as 0.5533. The “Selectivity Index” value in series [3] was 1.2. This compound also came in with an IC50 in the series with HepG2 of 54.6 µM.
With `N#Cc1cnc(C#N)c(NCc2cccc([N+](=O)[O-])c2)n1`, the MIC (against Mycobacterium avium [1]; against Mycobacterium kansasii; with Mycobacterium avium [4]; in series [5]) was more than 100 µg/mL throughout. Further, the “log K” value in series [2] is on record as 0.2049.
As to `N#Cc1cnc(C(N)=O)c(NCc2cccc([N+](=O)[O-])c2)n1`, the MIC with Mycobacterium avium [1] was more than 100 µg/mL; against Mycobacterium kansasii, more than 100 µg/mL; against Mycobacterium avium [4] it was more than 100 µg/mL; in series [5], 84 µM. The “log K” value in series [2] was found to be 0.1331. The “Selectivity Index” value in series [3] came to 5.4. In addition, half-maximal inhibition with HepG2 (IC50) was put at 457 µM.
